Assay outcomes deposited in PubChem by several laboratories.
NR3A LBD binder = binders of NR3A ligand-binding domain, primary screen, biophysical, differential scanning fluorimetry, uHTS; Glutamate receptor ionotropic, NMDA 3A (GRIN3A) ligand-binding domain; NR3A LBD differential scanning fluorimetry, Tm shift; 0% = protein alone, 100% = glycine-bound protein; Tm shift relative to glycine control, % at 25 µM; 340,000 compounds, 2.5% hits; AID 1259313, 2017;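 active = melting temperature shift of at least 10% of the positive control shift, at one fixed dose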
NPR1 activator = GC-A stimulated cGMP production enhancers – HEK293 GC-A cells, cGMP TR-FRET, EC30 ANP, primary screen; 0% at EC30 ANP, 100% saturating ANP; activation, % at 10 µM; Atrial natriuretic peptide receptor 1 (Homo sapiens), P16066; 370,000 compounds, 0.14% hits; in the data active = activation above about 40%
NPR2 activator = human GC-B receptor activators, primary screen, HEK293 GC-B cells, cGMP TR-FRET, EC30 CNP; Atrial natriuretic peptide receptor 2 (Homo sapiens), P20594; 0% at EC30 CNP, 100% saturating CNP; activation, % at 10 µM; 370,000 compounds, 0.11% hits; AID 1920062, 2024;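 active = activation at 10 µM reaching about 35% in either raw or pattern-adjusted values, limit read from the data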
JMJD2C inh = inhibitors of GASC-1 histone demethylase, primary screen, biochemical, fluorescence, DELFIA europium; Lysine-specific demethylase 4C (Homo sapiens), Q9H3R0; GST-JMJD2C(1-420) H3K9me3 demethylation; inhibition, % at 2.35 µM; 330,000 compounds, 0.069% hits;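 active = more than half of a compound's replicate wells show inhibition beyond 50%, single wells judged on their own value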;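 note: signal counts dimethyl H3K9 product captured on neutravidin plate; 0% = median of DMSO wells and 100% = 0.3 times that DMSO median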
Target sequence (Q9H3R0 1-420 limits assumed): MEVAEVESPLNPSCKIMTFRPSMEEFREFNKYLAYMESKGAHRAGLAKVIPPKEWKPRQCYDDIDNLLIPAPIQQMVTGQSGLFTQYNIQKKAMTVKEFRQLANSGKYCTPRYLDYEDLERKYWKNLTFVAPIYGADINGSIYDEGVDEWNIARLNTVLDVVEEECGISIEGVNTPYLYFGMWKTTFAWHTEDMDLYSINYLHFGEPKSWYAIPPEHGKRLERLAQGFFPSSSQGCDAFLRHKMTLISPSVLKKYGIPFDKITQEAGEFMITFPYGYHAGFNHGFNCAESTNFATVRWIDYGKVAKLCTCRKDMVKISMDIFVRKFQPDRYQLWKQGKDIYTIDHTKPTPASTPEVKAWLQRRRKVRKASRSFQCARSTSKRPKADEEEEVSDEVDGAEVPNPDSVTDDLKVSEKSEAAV
Lipid droplet = inhibitors of hepatocyte lipid droplet formation, primary screen, imaging, high-throughput imaging, BODIPY stain. AML12 mouse hepatocytes, oleate lipid droplets. inhibition, % at 6.5 µM. 240,000 compounds, 0.4% hits. AID 1656, 2009;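 active = lipid droplet intensity inhibited by at least 50%, with more than 500 cells counted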
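material = mouse AML12 hepatocyte cell line, fixed after treatment | also added = 100 µM oleic acid challenge | doses = compound at 6.5 µM only | schedule = overnight exposure | technique = Image-based BODIPY and DAPI two-channel analysis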
aDG glyco up = activators of alpha-DG glycosylation, primary screen, uHTS, Pro5-aDG cells, AlphaScreen | 360,000 compounds, 0.22% hits | alpha-DG glycosylation AlphaScreen (IIH6); 0% Pro5, 100% B10-LARGE cell signal | activation, % at 10 µM;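 active = activation of at least 8% versus controls, or a plate z-score of at least 8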;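 note: Pro5 are CHO cells carrying HIG-tagged alpha-DG that lacks glycosylation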
Active calls of the source: *; u = inconclusive; x = no result shown. Sampled rows, rich in hits. Any-hit rate of the full collection: about 3%.

SMILES | NR3A LBD binder | NPR1 activator | NPR2 activator | JMJD2C inh | Lipid droplet | aDG glyco up
COc1ccccc1N1CCN(CC(=O)c2ccc(F)cc2)CC1 | -2 | 2 | 3 | -11 | 0 | 0
COc1ccc(NC(=O)c2cc3ccccc3o2)cc1OC | 26* | 0 | 1 | 3 | -2 | 0
Cc1ccc(NC(=O)c2ccccc2NS(=O)(=O)c2ccc(Cl)s2)cc1 | 26* | 9 | 2 | 12 | -2 | 1
CCc1ccc(S(=O)(=O)/N=C2\C=C(Nc3ccc(C(=O)O)cc3)C(=O)c3ccccc32)cc1 | 1 | -7 | -2 | 3 | x | 0
O=C(CSc1nnc(-c2ccccn2)n1-c1ccccc1)c1ccc2c(c1)OCO2 | x | -2 | -6 | x | x | x
COC(=O)C1(C)COP(=O)(NC23CC4CC(CC(C4)C2)C3)OC1 (stereo not drawn) | 0 | 7 | 1 | x | x | 0
O=C(NC1CC[C@@]23CCCN2C(=O)CCC[C@H]3C1)c1ccccc1 (stereo partly drawn) | x | -1 | -5 | x | x | x
O=C(c1ccccc1)c1ccc2nc(-c3ccc(NC(=O)c4ccccc4Br)cc3)[nH]c2c1 | 9 | 0 | 1 | -7 | 38 | 0
COc1ccc(-c2csc(Nc3ccc(S(N)(=O)=O)cc3)n2)cc1 | 23* | 4 | 2 | 1 | 12 | 1
O=C(Nc1nc2ccccc2s1)C1CC(=O)N(c2ccc(Br)cc2)C1 (stereo not drawn) | 16* | 3 | -7 | u | -9 | 0
COc1ccc(-n2c(SCC(=O)N(C)C3CCS(=O)(=O)C3)nc3ccc(O)cc3c2=O)cc1OC (stereo not drawn) | 14* | 5 | 4 | -7 | x | 0
CC(NC(=O)C(C)N1CCN(S(=O)(=O)c2ccccc2)CC1)c1ccccc1 (stereo not drawn) | 0 | -3 | -1 | 7 | x | 0
CC(C)OCC1CC(CC(=O)NC(=S)Nc2cccc([N+](=O)[O-])c2)C(=O)O1 (stereo not drawn) | 0 | 0 | -3 | 1 | -3 | 0
FC(F)(F)Oc1cccc(Cn2ccc3ccc(-c4ccc5ccn(Cc6cccc(OC(F)(F)F)c6)c5c4)cc32)c1 | x | 1 | -7 | x | x | x
Cc1cc(Br)c(NC(=O)COC(=O)CSc2nnc(-c3ccc(Cl)cc3)o2)c(Br)c1 | 1 | 60* | -12 | -3 | 21 | 0
COC(=O)c1cc2c(c3c4cc(C)ccc4n(S(=O)(=O)c4cccc(C)c4)c13)C(=O)N(Cc1ccc(C(F)(F)F)cc1)C2 | x | -3 | 4 | x | x | x
O=[N+]([O-])c1cc(S(=O)(=O)N2CCCC2)ccc1O | -1 | -2 | 2 | 2 | 13 | 0
Nc1nnc(SC2CC(=O)N(c3ccccc3)C2=O)s1 (stereo not drawn) | 1 | -2 | 3 | 57* | x | 0
O=C(NC(=S)Nc1cccc2c(O)cccc12)c1ccccc1[N+](=O)[O-] | 34* | -9 | -1 | 3 | 20 | 0
Cc1cc(C)c2nc(NC(=O)c3cccc(S(=O)(=O)N4CCc5ccccc54)c3)sc2c1 | 10* | -37 | -13 | -3 | -10 | 0
Cc1ccc(-c2cc(-c3ccc(F)cc3)n[nH]2)c(O)c1 | 12* | 15 | -2 | -9 | 8 | 0
COC(=O)/C(C#N)=C/c1c(Oc2cc(C)cc(C)c2)nc2c(C)cccn2c1=O | 13* | 5 | -2 | -15 | 0 | 0
Cc1ccc(S(=O)(=O)N2CC3(O)CN(C(=O)OC(C)C)N(C(=O)OC(C)C)CC3(OC(=O)NCc3ccccc3F)C2)cc1 (stereo not drawn) | x | -1 | 6 | x | x | 0
C#CCOc1c(Cl)cc(/C=C2/C(=O)ON=C2C)cc1OC | 0 | 16 | 2 | -1 | -5 | 0
Cc1ccc(Cn2cc(CN3[C@H](Cc4ccccc4)COc4cc(Br)ccc4S3(=O)=O)nn2)cc1 | x | -2 | 0 | x | x | x
SMILES | NR3A LBD binder | NPR1 activator | NPR2 activator | JMJD2C inh | Lipid droplet | aDG glyco up
O=C(Nc1ccc(Cl)c(Cl)c1)c1ccc2c(c1)OCO2 | 37* | 0 | 0 | -3 | -4 | 0
COC(=O)c1cccc(OCC(C)CN2CCC(C(O)(c3ccccc3)c3ccccc3)CC2)c1 (stereo not drawn) | x | -13 | -8 | x | x | x
COc1ccc(-c2cc(-c3nnc(COC(=O)c4ccc(O)cc4)o3)c3ccccc3n2)cc1OC | 15* | 5 | -2 | -1 | -3 | -1
Cc1cccc(C)c1NC(=O)CN(C)C(=O)Cc1cccc(C(F)(F)F)c1 | 12* | 1 | 1 | 12 | 13 | 0
CCC(C)(C)NC(=S)Nc1ccc(-c2nc3ccc(C)cc3s2)cc1 | 31* | 7 | -12 | -5 | 15 | 0
O=C(COC(=O)CCc1c[nH]c2ccccc12)Nc1cc([N+](=O)[O-])ccc1Cl | 1 | -4 | -2 | 9 | 4 | 0
CCC1CCCCN1CCCNC(=O)C1CCCN(S(=O)(=O)N2CC(C)CC(C)C2)C1 (stereo not drawn) | -2 | 7 | 6 | 14 | -59 | 4
COC(=O)[C@@]12CCCCC3=C1N(CCC3)C(=O)[C@H]2CC(=O)NCC1CCCCC1 | x | 1 | 5 | x | x | x
Cc1ccc(NC(=O)/C=C/C(=O)O)c([N+](=O)[O-])c1 | -1 | 1 | 6 | 3 | -24 | 0
CCN(CC)C(=O)Nc1cnc2ccccc2c1 | 0 | -6 | -6 | -5 | x | 0
OC(c1ccccc1)(c1ccccc1)C1CCN(CCCOc2ccccn2)CC1 | x | 1 | -7 | x | x | x
COc1ccc(COc2cc(-c3cccc(OC)c3)nc3ccc(NC(C)=O)cc23)cc1 | 0 | 54* | 68* | -6 | 1 | 0
COc1ccc(N2CCN(CCCNC(=O)CCOC(C)(C)C)CC2)cc1 | x | -1 | 2 | x | x | x
O=C(CNc1cccc(F)c1)Nc1cccc(S(=O)(=O)N2CCCCC2)c1 | 14* | 2 | 3 | x | x | 0
CCCOc1ccc(C(=O)NNC(=S)NC(=O)CC)cc1 | 5 | 3 | 64* | -6 | x | 2
O=C(CSc1nc(-c2ccccc2)nn1C(=O)c1ccccc1)Nc1cccc([N+](=O)[O-])c1 | 13* | 4 | -5 | -2 | x | 1
CCOC(=O)c1cn(CC)c2cc(Cl)c([N+](=O)[O-])cc2c1=O | 12* | 2 | -6 | -15 | 1 | 1
O=C(CN(CCc1ccccc1)S(=O)(=O)c1ccc(Cl)cc1)N/N=C/c1ccc2c(c1)OCO2 | 13* | -2 | -1 | -5 | 7 | 0
CCOC(=O)c1c[nH]c(=S)n(-c2ccccc2)c1=O | 13* | 2 | 5 | -1 | x | 0
